Key:
[1] = Inhibition of trypsin
Outline: (§1)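 Protease-inhibition assay read on a microplate (ELISA-type) reader. Activity is reported as IC50.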

[2] = Inhibition of thrombin; outline: as §1

IC50 [1]	IC50 [2]	SMILES
8.5 µM	> 45.5 µM	CC(C)C[C@@H](NC(=O)[C@H](O)Cc1cc(Cl)c(O)c(Cl)c1)C(=O)N1[C@H](C(=O)NCCCCNC(=N)N)C[C@@H]2CC[C@@H](O)C[C@@H]21
18.2 µM	> 45.5 µM	CC[C@H](C)[C@@H](NC(=O)[C@H](O)Cc1cc(Br)c(O)c(Br)c1)C(=O)N1[C@H](C(=O)NCCCCNC(=N)N)C[C@@H]2CC[C@@H](OS(=O)(=O)O)C[C@@H]21 (relative stereo)
2.3 µM	12.9 µM	CC[C@H](C)[C@@H](NC(=O)[C@H](O)Cc1cc(Br)c(O)c(Br)c1)C(=O)N1[C@H](C(=O)NCCCCNC(=N)N)C[C@@H]2CC[C@@H](O)C[C@@H]21 (relative stereo)
12.2 µM	> 45.5 µM	CC[C@H](C)[C@@H](NC(=O)[C@H](O)Cc1cc(Cl)c(O)c(Br)c1)C(=O)N1[C@H](C(=O)NCCCCNC(=N)N)C[C@@H]2CC[C@@H](OS(=O)(=O)O)C[C@@H]21 (relative stereo)
3.2 µM	12.8 µM	CC[C@H](C)[C@@H](NC(=O)[C@H](O)Cc1cc(Cl)c(O)c(Br)c1)C(=O)N1[C@H](C(=O)NCCCCNC(=N)N)C[C@@H]2CC[C@@H](O)C[C@@H]21 (relative stereo)

— ChEMBL document CHEMBL2203163, “Bromine- and chlorine-containing aeruginosins from Microcystis aeruginosa bloom material collected in Kibbutz Geva, Israel” (J Nat Prod, 2012)
